Hits are enriched below; roughly 4.1% of the tested compounds scored in any of these assays.
KCNK3 block: human KCNK3 channel inhibitors, primary screen, CHO cells, FluxOR thallium flux, B-score; Potassium channel subfamily K member 3 (Homo sapiens), O14649; B-score at 10 µM; FluxOR fluorescence; hits give low values; 340,000 tested, 0.84% active; AID 602410, 2012;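 active = B-score under library mean minus 4 SD, starting fluorescence ratio at most library mean plus 5 SD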;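 also: more negative B-score means stronger inhibition of thallium flux through KCNK3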
Cl transport mod: KCC2 cotransporter modulators, thallium flux, primary screen, cell-based, HEK293 KCC2, FluoZin-2 fluorescence, MLSMR; Solute carrier family 12 member 5 (Homo sapiens), Q9H2X9; KCC2 cells, thallium flux FluoZin-2 fluorescence; B-score of Tl+ flux slope (higher = more flux/activation; lower = inhibition) at 10 µM; 190,000 tested, 2.2% active; AID 1456, 2008;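 active = thallium flux slope and its plate-corrected score both differing from the plate sample mean at a set confidence after two filtering rounds, in either direction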;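 also: slope of fluorescence scaled to starting intensity during 10 to 20 s after thallium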
KCNQ1 block: inhibitors of human KCNQ1 channel, primary screen, cell-based, thallium flux, high-throughput | 310,000 tested, 1.3% active | CHO-K1 KCNQ1, FluxOR thallium flux fluorescence; hits give high values | AID 2642, 2010 | B-score at 10 µM;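 active = compounds whose thallium flux B-score, printed positive for inhibition, exceeds three library SD while starting fluorescence stays within three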;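 also: channel opened by potassium depolarization with thallium stimulus after 20 min compound exposure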
Target sequence (P51787 whole entry, looked up): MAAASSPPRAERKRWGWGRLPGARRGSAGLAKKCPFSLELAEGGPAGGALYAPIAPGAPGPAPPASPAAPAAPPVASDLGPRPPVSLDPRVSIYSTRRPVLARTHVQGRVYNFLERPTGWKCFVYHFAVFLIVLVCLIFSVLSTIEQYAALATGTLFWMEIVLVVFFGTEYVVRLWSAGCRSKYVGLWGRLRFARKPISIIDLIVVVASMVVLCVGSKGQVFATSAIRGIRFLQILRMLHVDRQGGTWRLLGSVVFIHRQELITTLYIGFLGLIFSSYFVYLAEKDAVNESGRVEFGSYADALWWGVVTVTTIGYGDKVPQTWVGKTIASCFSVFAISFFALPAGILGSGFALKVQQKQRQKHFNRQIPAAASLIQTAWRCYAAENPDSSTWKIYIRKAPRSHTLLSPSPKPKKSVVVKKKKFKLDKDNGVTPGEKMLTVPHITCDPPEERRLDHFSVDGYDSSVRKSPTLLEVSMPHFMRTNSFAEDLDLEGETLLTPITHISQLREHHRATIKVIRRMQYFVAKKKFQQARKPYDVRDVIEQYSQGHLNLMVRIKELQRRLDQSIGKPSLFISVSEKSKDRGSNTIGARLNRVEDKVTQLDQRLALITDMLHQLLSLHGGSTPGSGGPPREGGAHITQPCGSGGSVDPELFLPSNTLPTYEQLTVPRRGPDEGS
hERG rescue: hERG rescue from dofetilide block, primary screen, cell-based, CHO-hERG, FluxOR thallium flux, dofetilide IC70. Voltage-gated inwardly rectifying potassium channel KCNH2 (Homo sapiens), Q12809. dofetilide IC70 present. activation (rescue from dofetilide block), less the hit threshold, % at 10 µM. 310,000 tested, 0.51% active;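 active = activation above the mean of controls blocked by dofetilide plus 5 SD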;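 also: thallium influx through hERG after potassium depolarization seen as dye fluorescence rise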
KCNK9 inh: KCNK9 potassium channel inhibitors, primary screen, HEK293 cells, thallium flux; Potassium channel subfamily K member 9 (Homo sapiens), Q9NPC2; FluxOR thallium flux fluorescence; hits give low values; B-score at 10 µM; 310,000 tested, 1.2% active; AID 488922, 2010;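 active = ratio B-score over 3 SD below the library mean, with starting fluorescence within 5 SD of its mean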;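 also: negative B-score means less thallium flux so channel inhibition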
KCNQ1 pot: potentiators or activators of KCNQ1 channel, primary screen, cell-based, thallium flux, high-throughput. 310,000 tested, 0.35% active. CHO-K1 KCNQ1, thallium flux FluxOR fluorescence; hits give high values. AID 2648, 2010. B-score at 10 µM. Potassium voltage-gated channel subfamily KQT member 1 (Homo sapiens), P51787;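 active = fluorescence ratio B-score, a plate-corrected score, at least three library SD, with initial intensity B-score within 5 SD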
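assay system = KCNQ1-transfected CHO-K1 cells | medium = assay buffer with matched DMSO | probe or stimulus = depolarizing K+/Tl+ stimulus, K2SO4 and Tl2SO4 each 12.5 mM in 5x stock | dosing = single dose | incubation = dye 90 min, compound 20 min, room temperature | detection = kinetic FluxOR fluorescence, 10 s baseline plus 110 s post-stimulus | evaluation = ratio B score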
An asterisk follows results filed as active; i = inactive; . = no result shown.

SMILES | KCNK3 block | Cl transport mod | KCNQ1 block | hERG rescue | KCNK9 inh | KCNQ1 pot
CN(C)CCCN(C(=O)CCOc1ccccc1)c1nc2c(F)cccc2s1 | i | -0.073 | i | -14 | i | 18*
Cc1nc(N)[nH]c(=O)c1CCCNc1ccc([N+](=O)[O-])cc1 | i | . | . | . | . | .
O=C(COc1ccc(F)cc1Br)NCc1nnc2ccccn12 | i | . | . | . | . | .
CCOCC(O)CNc1ccccc1 (stereo not given) | i | 0.74 | i | 5.4* | i | i
N#C/C(=N\Nc1ccccc1F)c1nc(-c2ccccc2)cs1 | i | -0.18 | i | 18* | i | i
O=C(CSc1nc(Nc2ccccc2)nc(N2CCOCC2)n1)Nc1ccc([N+](=O)[O-])cc1 | i | -0.61 | i | -12 | i | i
O=C(Nc1cc(Cl)ccc1Oc1ccccc1)c1ccccc1F | i | 0.68 | 6* | -5 | i | i
Cc1cc(OCC(=O)Nc2ccccc2N2CCOCC2)c(C(C)C)cc1Cl | i | . | . | . | . | .
CCCCN(CCCC)C(=S)NC(=O)C(C)(C)C | i | 38* | i | -2 | i | i
O=C(O)c1cc([N+](=O)[O-])ccc1C(=O)Nc1ccccc1 | i | . | i | -7 | i | i
COc1ccccc1/C=C/C=N/n1c(-c2ccc(C)cc2)n[nH]c1=S | i | 3.3 | i | -10 | i | i
CC(C)c1nnc(NC(=O)CCS(=O)(=O)c2ccccc2)s1 | i | . | i | -6 | i | i
COCCNC(=O)/C(C#N)=C/c1ccc(N2CCOCC2)o1 | i | i | i | -21 | i | i
CC1(C)CC(=O)C/C(=N\NC(=O)Cc2ccccc2)C1 | i | -0.71 | i | -9 | i | i
O=C(NCC(=O)N1CCCC(C(F)(F)F)C1)c1ccco1 (stereo not given) | i | . | . | . | . | .
CC(C)C[C@H](NC(=O)c1nc[nH]c1C(=O)NCCCCCNC(=O)OC(C)(C)C)C(=O)OCc1ccccc1 | i | -1 | i | -12 | i | i
O=c1[nH]c(-c2ccccc2)ncc1OCc1ccccc1 | i | . | . | . | . | .
Cc1cc(C)c(C(=O)N2CCCC(N3CCN(c4cccc(C(F)(F)F)c4)CC3)C2)o1 (stereo not given) | i | . | i | -16 | i | i
CN1c2ccccc2C(C)(C)C12C=Nc1c(ccc3ccccc13)O2 (stereo not given) | i | -0.19 | i | -11 | i | i
COc1ccc(-n2c(=S)[nH]c3cc(C(=O)N4CCN(c5ccccc5)CC4)ccc3c2=O)cc1 | i | . | i | -9 | i | i
CN(C)c1ccc(N=C/C=C2/N(C)c3ccccc3C2(C)C)cc1 | i | 0.26 | 6* | -19 | i | i
Cc1cccc(N2CCN(C(=O)CCS(=O)(=O)c3ccc(Br)cc3)CC2C)c1 (stereo not given) | i | 0.74 | i | -10 | i | i
Cc1cccc(C)c1-n1nnnc1S(=O)(=O)Cc1ccccc1Cl | -8.7* | -0.88 | . | . | . | .
Cc1ccc(CNC(=O)CSc2c3c(nc4ccc(Cl)cc24)CCCC3)o1 | i | 4.8* | i | -10 | i | i
Cc1cc(C)c(C)c(S(=O)(=O)NCC(=O)Nc2ccc(F)cc2)c1C | i | . | i | -7 | i | i
SMILES | KCNK3 block | Cl transport mod | KCNQ1 block | hERG rescue | KCNK9 inh | KCNQ1 pot
Cc1nnc(NC(=O)c2sc3ccccc3c2Cl)s1 | i | 0.075 | i | -4 | i | i
COc1ccccc1NS(=O)(=O)c1ccc(C)c(C(=O)NCC(c2cccs2)N2CCOCC2)c1 (stereo not given) | i | . | . | . | . | .
COc1ccc(CCn2c(C(C)C)nc3c(c(=O)c4ccccc4n3C)c2=O)cc1 | i | -4.3* | i | -11 | i | i
Cc1ccc(CSCCNC(=O)CN2C(=O)c3ccccc3S2(=O)=O)cc1 | i | -2.5 | i | 4.9* | i | i
Cc1cc2ccccn2c1C(=O)c1ccncc1 | i | -0.15 | i | -6 | i | i
Cc1ccc2nc(C)c(CN3CCN(c4ccc([N+](=O)[O-])cc4Cl)CC3)n2c1 | i | . | 9* | -17 | i | i
CCCCN(CC)C(=O)c1cc2cc3ccc(OC)cc3nc2o1 | i | -0.092 | i | -10 | -6.7* | i
CCCCCNCC(=O)Nc1cccc(C(=O)Nc2cccc(C(F)(F)F)c2)c1 | i | 0.84 | 6* | -28 | i | i
O=C1c2ccccc2NC(c2ccc(Br)s2)N1O (stereo not given) | i | . | i | 21* | i | 22*
COc1ccc(S(=O)(=O)N2CCC(C(=O)N3CCc4ccccc4C3)CC2)cc1 | i | -4* | i | -4 | i | i
O=C(COC(=O)c1cccs1)Nc1cccc(S(=O)(=O)N2CCCCC2)c1 | i | . | . | . | . | .
Cc1cc(N2CCN(C)CC2)nc(N2CCOCC2)n1 | i | . | i | 8.0* | i | i
CCCn1c(N)c(C(=O)COC(=O)CCNS(=O)(=O)c2ccccc2F)c(=O)[nH]c1=O | i | . | i | -5 | i | i
CSCCC1COC(c2cccs2)=N1 (stereo not given) | i | 0.92 | i | -2 | i | i
CCC(=O)N(Cc1c(C)nn(-c2ccccc2)c1Cl)c1ccc(Cl)cc1 | i | -1.8 | 6* | -13 | i | i
CCN(CC)S(=O)(=O)c1ccc(N2CCOCC2)c(NC(=O)c2cccc3ccccc23)c1 | i | -1.1 | i | -14 | i | i
O=C(Nc1ccc(Br)cc1)c1ccccc1Br | i | . | i | -1 | -7.8* | i
CC(=O)N(C)C1=C(O)c2ccccc2C(=O)C1=O | i | -0.61 | i | -8 | i | i
COc1ccc(C(=O)Nc2oc(-c3ccccc3)c(-c3ccccc3)c2C#N)cc1 | i | 0.13 | 7* | -16 | i | i

Source: PubChem BioAssay (several laboratories)
